Test system: MS2 coat protein
Experiment: apparent Kd, MS2 coat protein; higher = weaker binding; RNA-MaP array; FMN 200 µM where present
Procedure, shortened: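 The apparent Kd comes from binding curves fitted cluster by cluster, filtered, and summarised as a median. Those curves followed SNAP-549-labelled MS2 coat protein from 0.7 or 1.5 nM, doubling to 3 µM, on Illumina sequencing-chip clusters where stalled E. coli RNA polymerase had transcribed the designs, without and then with constant ligand. The buffer was 100 mM Tris-HCl pH 7.5, 80 mM KCl, 4 mM MgCl2, BSA, DTT, yeast tRNA and Tween-20, and green signal was normalised to red-channel RNA signal and control-cluster median Fmax.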

[1] = designed as: OFF switch for flavin mononucleotide, no ligand
[2] = ligand present: flavin mononucleotide, designed as: OFF switch for flavin mononucleotide
[3] = designed as: ON switch for flavin mononucleotide, no ligand
[4] = ligand present: flavin mononucleotide, designed as: ON switch for flavin mononucleotide

Sequence	apparent Kd [1] [nM]	apparent Kd [2] [nM]	apparent Kd [3] [nM]	apparent Kd [4] [nM]
GCCAAGCUAGGAUAUACCCAGGGUUUGUUCUCUAACAACACACAUGAGGAUCACCCAUGUAGAAGGAGCCGGGA	38.3	81		
UACACUACUGAGAAGGGAUACAUAUAAUUUUAGUCAGGAUAUCGAUACAGUGCAGCAUGAGGACAUGAGGAUCACCCAUGUAUU			22.3	14.6
CCAUGGUGGGCAGGAUAUCGUCCAGCUUGCGGACGAGAAGGGCUCAAACAUGAGGAUCACCCAUGUGAAGAGCGGGUUGUCCAA	24.6	146		
CAUGUCCUCACAGGAUAUGCAAUGUAUUUCAUUGCAGAAGGGUGAACACAUGAGGAUCACCCAUGUGGACAUGAUAUAUUUAAG			529	63.4
AGCUAGUCAGGAUAUACGUGCAUGUCAAAAGACGUGAAGGGACAUGAGGAUCACCCAUGUAGAAGGGACUAGCA	54.5	231		
GGACGUCACAUUAACAUGAGGAUCACCCAUGUCUCUAGACAUGAGGAUAUGGAUCCUAAUUGGAUCCAGAAGGCAUGGACGUCC			1030	143
GCGAUUUUGUAAGGAUAUACACGAGUUUUAAGUGUAGAAGGUACUUACAUGAGGAUCACCCAUGUAUUAAUGAUUACUAGUCGC			6.99	6.33
GCUGCUAUCGCAGGAUAUUACAUGGGAAAUAAGACAUGAGGAUCACCCAUGUUAAAUAUCGUAAAUAAGAAGGGCGAUAGCAGC			270	475
GCGCUAAAACAGAAGGCCAAAUACAUGAGGAUCACCCAUGUCGAAUCAUGGAGGAUAUGUUAUUAAUUACACGCAGAUGAGCGC			90.8	9.9
AAAGUAGGAGGAUAUACAUAGAUACAGAUACAUGUAGACGUACAUGAGGAUCACCCAUGUAGAAGGCCUAUGUA	65.9	212		
CGGUACUUAGGAUAUACAUGAGGAUCACCCAUGUAGAAAUGGUGGGUGCCGUCCUGUGGUAGAAGGAAGAAUCG	28.5	50.2		
CGUUUAUUUAUUGGAUUAUAUUAUGAGGAUAUCAAUAUUUAUUACAUGAGGAUCACCCAUGUUAAUGAGAAGGCAUAAUUAACG			9.99	6.68
GAUACACAUGAGGAUCACCCAUGUGAGGAUAUGCGUACGUUGUCCGUAGGCGACGUGCGCAGAAGGCGCAAGGU	83.2	95.3		
UGUUUUCAUGUAGGAUAUGCUUGUCGUAGAUACGCAGAAGGACAUGAGGAUCACCCAUGUUAAAGCGACAGAGUAUAGAUUCUU	16.3	22.3		
CUAUUAUUGAUCCAUUUUUUCAACAUGAGGAUCACCCAUGUGCAGGAUAUCGUGAUUAUUAUCAACGAGAAGGGCAAAUUCACG	45.7	149		
AUAAGCAUUUAUGUGUGCGUAGCACAGGAUAUGCUCCGCGCACAUGAGGAUCACCCAUGUUCGCAGCAGAAGGGUGCAUGCGUU			330	61.5
UGAUCUAUGUAGAAGGCCCAUAUCUAUAUUUAGGGAGGAUAUACAUGAGGAUCACCCAUGUAUAGAGCUAGUGGACUAGUCACC	20.9	47.1		
AGAAACUACGAGAAGGACAUGUGGUCCUUCGAAAACAUGAGGAUCACCCAUGUAGGAUAUCGUAGUUUCAGGAUCGUGAGAUCA	18.2	4.37		
CUAGCAACAUGAGGAUCACCCAUGUAGGAUAUCGCUAUUGUAAUCAUGAAACAUGAUUACAAUAGCGAGAAGGACAUAUGCUAU	8.33	9.83		
GGUACCAUCACAGGAUAUGCUUUUCUUUGGGAAGCAGAAGGGUGUAACAUGAGGAUCACCCAUGUGGUGCCAGGGCGUGAGCCC			182	14.7
ACUACGAUAGCGAUAUGAUCGAGAGAUCAUGUCGCUAUUUUUAGAAGGACAUGAGGAUCACCCAUGUAGGAUAUGGGACGUGGA			70.4	27.1
AUACGCUGAGGAUAUACCAAAACAACAACCUCGUGUAUAAUACAUGAGGAUCACCCAUGUAGAAGGCAGUAAAC	58.6	116		
CUGCGCUAGGAGAAGGGCUAGAGUGUGAUAUAUUUGCCCGCGAGCACAUGAGGAUCACCCAUGUAGCAGGAUAUCCAAGCCGGU	6.86	16.5		
AAAAAACAUGAGGAUCACCCAUGUGAGGAUAUGUAUAUCCCUAAAAAAGUGUGGGACUACAGAAGGCACUUGGA	79.7	207		
ACGCAGCUGGGUAAGGAUAUCGGUGGUAAAACAUGAGGAUCACCCAUGUCCGAAGCUCGGACCUCCGAGAAGGUGCCCGGCUGCG			8.17	8.14
UUUUUGUCAGGAUAUGACUAGAUGCACGUUAGUGCAUCUACUUAGAAGGGACAUGAGGAUCACCCAUGUAUUCC	29.8	24.3		
UCAUAUUUACAAGGAUAUCAAUUAUUUAUACAUCCUACAUGAGGAUCACCCAUGUUAAUAUAUUUUGAGAAGGUGUAUUGUCGG			32.1	31.2
AUCAUGAGAGGAUAUACAUGAGGAUCACCCAUGUGGUAAACACCAUGAGCUCAAUUACGUAGAAGGCUCAUUUG	26.4	45.6		

Sequence	apparent Kd [1] [nM]	apparent Kd [2] [nM]	apparent Kd [3] [nM]	apparent Kd [4] [nM]
UGUUGUUCAGGAUAUGAUGUAUAAUACAUGAGGAUCACCCAUGUGGGUCCUGAUUUGGCGUCAGAAGGGAAUGUUG	88.3	146		
CGCUGUCACGCAGGAUAUGCAUUGGAUUACAAUGCAGAAGGGCGAUCACAUGAGGAUCACCCAUGUGUAGACAGUGAAUAAGAG			611	49.6
GUGCAUACGUGAGGAUAUGUAUUAGCUCGUGGUACAGAAGGCAUGUCUGAUGACAUGAGGAUCACCCAUGUUGGCACAGUGCGC			48.2	27.6
GUUCUGUUAGGAUAUUGGAAAUCCGUAGCUGUGGCGCGCUUCAAGAAGGAACAUGAGGAUCACCCAUGUGAAAU	25	25.4		
CUGUUAUAUGAAGGAUAUACUUAACAUGAGGAUCACCCAUGUGGUGUUGUGAGUGAGUGAGUUUAGUAGAAGGUCAAUUCUUUU	207	221		
CCACCCUGAGGAUAUCCACCCUCAUACAUGAGGAUCACCCAUGUUCAUCCCUGAGUACCCGGAGAAGGCAGAUUUC	87.7	57.9		
GGUACUCAAAGAGUACCAAUACGAACAUGAGGAUCACCCAUGUAGGAUAUGCUACUCAAAGAGUAGCAGAAGGACAUGUGCUUA	25.9	135		
AUCAUGUGAGGAUAUGUGAUCAACCUUCUGUAUAGAUGAUUACAGAAGGCACAUGAGGAUCACCCAUGUAGAUC	70.9	79		
AUUUAAAUGUCAGGAUAUGUUAGUUUAUACUUAGUAGAAGGGAUAAUUAUACUCAAGUACAUGAGGAUCACCCAUGUUAAAUCA			21	18.5
ACAGAAGCACCCGGAACCGGACAAUGAGAAGGCCACGCACAUGAGGAUCACCCAUGUAAAGCUAUGGAGGAUAUCAUGAUGGAU			40.3	5.64
AUUACCAGAGGAUAUGCGAGGGUGUACCUCCCACAGCGAACACAUGAGGAUCACCCAUGUAGAAGGCUGAACAU	38.9	33		
CGAUGACAAAGUCAUCGAAUACGAACAUGAGGAUCACCCAUGUAGGAUAUGCUACUCAAAGAGUAGCAGAAGGACAUGUGUCUU	31.4	154		
AACACACAUGAGGAUCACCCAUGUGAGGAUAUCAUGCUUCGUAGUAAACUACGAAGUGUGAGAAGGCACAUGUU	62.4	193		
CCAUGGCUGUAAGGAUAUGUCUGACAAAGUCAGACAGAAGGUACAUGAGGAUCACCCAUGUGAAGAAAACCACAUUUGCCAUGG	6.68	8.41		
UUCUUACAUGAGGAUCACCCAUGUCAGGAUAUCUCCGCACUGCGCUUGCGCAGUGCAUAGAGAAGGGACAGGCU	55	50.2		
CGUUGAUAAUAUCUUCACAUGAGGAUCACCCAUGUCGCUCGACAGGAUAUAUUUGAGUUGUUUAAGUAGAAGGGUCGCAGAUGC			148	136
UUGGGACAUGAGGAUCACCCAUGUCAGGAUAUCCCGGCCCGCCCGUGAGGGCGGGCCGGGAGAAGGGACCUUUG	41	42.9		
GGUACUCAAAGAGUACCAAUACGAACAUGAGGAUCACCCAUGUAGGAUAUGCUAUGCAAAGCAUAGCAGAAGGACAUGUGCCUU	41.7	276		
GCGCGUUGAGGAUAUACGAACAUGUCGCCAGAUGUCAUGGUACAUGAGGAUCACCCAUGUAGAAGGUGGUGCGC	208	352		
ACUGGUCGAGGAUAUACGUGACGUGCUUCGGCACGAGGUCUACAUGAGGAUCACCCAUGUAGAAGGCGACCAGU	17	53.9		
CCAUUUCAGUAAGGAUAUAUAAACAUGACGAUACAUGAGGAUCACCCAUGUGUAGAAGGUACUAAUACAUAUAAUGCAAUGUUC	16.6	15.7		
CGCAUGCGUAGUAUUAGUUGUUGACAGGAUAUGACAUGAGGAUCACCCAUGUGUAUUAAGAAGUGUCAGAAGGGUCUCGUUGCG	6.53	9.73		
GGUGCGUUUGUGAGGAUAUGCUGGUCCUUGGAUCAGCAGAAGGCACAUGAGGAUCACCCAUGUGGUGUCCGUCC	222	117		
UCACGAGACUAAGGAUAUGGAGUGUCAACAUAAAACAUGAGGAUCACCCAUGUAAAGAGUACGAUUCAGAAGGUAGAGACGUGA			43	25.1
AGUCGGAGCAGAGGAUAUACAUGAGGAUCACCCAUGUAAUAAAGUGAAGCUUGGAAACAGGCAAUGUAGAAGGCUGCUCCGACA	11.3	68.6		
UGAUCGAAAGAUCAUAGAUUCUGGCAGGAUAUGCAGUAGUUUUAAUUUACAUGAGGAUCACCCAUGUAGAAGGGCUAGAGUCUA	6.33	7.4		
ACAUCUCGAGCCGACGGGAGAGUACAUGAGGAUCACCCAUGUGAGGAUAUCCCUGAGAAGACGGCGGAGAAGGCACUGGGUAGG	6.33	10.4		

Reference: the EternaBench riboswitch data
